Screening data deposited in PubChem BioAssay by The Scripps Research Institute Molecular Screening Center.
OX1R antag-1 – blocks the human orexin 1 receptor. inhibition, % at 5 µM. actives 0.43% (n = 330,000). CHO/OX1R cells, Fluo-8 calcium fluorescence, orexin A. O43613;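 active means inhibition above its plate's threshold, mean inhibition of all tested compounds on the plate plus 3 SD, cut at about 37% in these data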;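 further: 0% = orexin A challenge wells and 100% = SB-334867-A antagonist wells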
OX1R antag-2 – OX1R (human) antagonism. O43613. OX1R-expressing cells, FRET antagonist read-out. inhibition, % at 6.6 µM. actives 1.8% (n = 330,000). AID 485270; in the data active means inhibition mostly above about 38%, no sharp cut-off; inactive means mostly below about 40%;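 further: 0% = agonist challenge alone and 100% = reference antagonist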
TAAR1 ag – agonists of human TAAR1; AID 624467; actives 0.99% (n = 360,000); CHO RD-HGA16 TAAR1, Fluo-8 calcium fluorescence; vehicle wells 0%, saturating PEA agonist 100%; activation, % at 3 µM; Q96RJ0;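 active means activation above the mean activation of all test compounds in the run plus 3 SD, cut at about 38% in these data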
Target sequence (Q96RJ0 whole entry, looked up): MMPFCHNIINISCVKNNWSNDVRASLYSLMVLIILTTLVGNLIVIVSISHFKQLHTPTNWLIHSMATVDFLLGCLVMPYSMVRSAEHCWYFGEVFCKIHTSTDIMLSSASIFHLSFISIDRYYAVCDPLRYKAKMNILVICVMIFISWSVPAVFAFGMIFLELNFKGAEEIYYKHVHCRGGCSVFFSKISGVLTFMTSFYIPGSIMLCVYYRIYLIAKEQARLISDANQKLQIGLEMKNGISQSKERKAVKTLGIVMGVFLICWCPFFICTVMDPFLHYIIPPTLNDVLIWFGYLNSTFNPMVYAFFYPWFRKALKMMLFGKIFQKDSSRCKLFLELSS
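test system = CHO RD-HGA16 cells carrying human TAAR1 plus Gα16 | schedule = 17-24 h seeding, 75 min 37 °C dye, 30 min RT | compound dosing = 3 µM single concentration | control set = DMSO and PEA EC100 | replicates = n 1 | signal = Fluo-8 fluorescence, 5 s baseline then 140 s kinetic read | measure = percent activation vs PEA EC100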
TAAR1 antagonist – antagonists of human TAAR1. CHO RD-HGA16 TAAR1, Fluo-8 calcium fluorescence, antagonist. inhibition, % at 3 µM. actives 1.5% (n = 360,000);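 active means inhibition above a per-plate cutoff, the mean inhibition of test compounds on that plate plus 3 SD, cut at about 49% in these data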;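 further: 0% = DMSO plus EC80 beta-PEA response and 100% = DMSO alone without agonist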
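Test system: CHO RD-HGA16 cells bearing hTAAR1 | Reagent: β-PEA, EC80 | Compound dosing: 3 µM, single point | Schedule: Dye loading 75 min at 37 °C, then 30 min room temperature | Signal: Calcium fluorescence with Fluo-8 | Evaluation: Percent inhibition of PEA-evoked calcium signal, max/basal emission ratio | Control set: DMSO-only wells and EC80 β-PEA-stimulated wells | Repeats: Singlicate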
GPR7 antag – antagonists of human GPR7 (neuropeptides B/W receptor 1). GPR7-expressing cells, fluorescence antagonist assay. actives 1.1% (n = 290,000). inhibition, % at 4.4 µM. P48145. AID 1861; in the data active means inhibition above about 16%, passing the limit was not always enough;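 further: cells stimulated with the agonist NPW; 0% = agonist with vehicle and 100% = vehicle without agonist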
Target sequence (P48145 whole entry, looked up): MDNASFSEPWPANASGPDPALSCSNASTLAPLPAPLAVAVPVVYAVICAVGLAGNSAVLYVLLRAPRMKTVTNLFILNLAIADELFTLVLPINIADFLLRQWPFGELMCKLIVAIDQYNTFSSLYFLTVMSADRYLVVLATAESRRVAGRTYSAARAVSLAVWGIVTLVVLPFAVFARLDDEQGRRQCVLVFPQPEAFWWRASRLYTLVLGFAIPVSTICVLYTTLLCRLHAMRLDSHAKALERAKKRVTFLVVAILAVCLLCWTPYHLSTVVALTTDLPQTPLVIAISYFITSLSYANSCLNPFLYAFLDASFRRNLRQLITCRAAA
CHO parental Ca – counter-screen for OX1R antagonists: effect in parental CHO cells. parental CHO-K1, ATP-induced calcium, Fluo-8 fluorescence. inhibition, % at 5.6 µM. actives 0.63% (n = 330,000). AID 463079;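 active means inhibition above that plate's mean sample inhibition plus 3 SD, cut at about 26% in these data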;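 further: 0% = ATP-challenged DMSO wells and 100% = DMSO wells without ATP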
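Material: parental CHO cells / Compound: single nominal dose of 5.6 µM per compound / Signal: Fluo-8 fluorescence / Replicates: singlicate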
* hit, by the source's call; . = no result shown. Compounds with a hit are over-represented: about 4.6% of the library has one in this group of screens.

SMILES	OX1R antag-1	OX1R antag-2	TAAR1 ag	TAAR1 antagonist	GPR7 antag	CHO parental Ca
C=CC[C@H]1CC(Cc2ccccc2)=C[C@H](CC=C)N1	-16.7	23.2	6.2	-12.3	-9.7	-6.9
Cc1ccc(S(=O)(=O)N2CCC(C(=O)OC(C)C(=O)NC(N)=O)CC2)cc1C (centres undefined)	-7.9	12.0	3.7	-21.3	-6.2	-12.2
Cc1ccc(Cn2c(SCC(C)C)nc3c2c(=O)n(C)c(=O)n3C)cc1	-39.4	3.4	32.3	35.8	-2.9	-30.6
O=S(=O)(c1ccccc1)N1CCN(c2ccnc3cc(Cl)ccc23)CC1	38.3	28.6	6.4	39.1	10.6	88.7*
CCOC(=O)c1sc(SC)nc1N	-3.3	2.7	5.4	12.2	-4.2	-6.2
COc1ccc(-c2noc(CCCC(=O)NCCc3ccccc3)n2)cc1OC	-29.9	15.2	58.3*	3.4	-6.2	-10.5
Cc1ccc(C(O)(c2ccccc2)c2ccccc2C(C)N(C)C)c(C)c1 (centres undefined)	-26.6	2.2	41.2*	-8.6	17.0	-22.3
COc1ccc(NS(=O)(=O)c2cccc(C(=O)OCC(=O)Nc3cc(C)on3)c2)cc1	-16.3	28.4	6.1	-1.5	10.0	-15.7
CC(=O)N1CCN(c2ccccc2NC(=O)COc2ccccc2C)CC1	-24.8	7.6	4.5	28.2	13.7	-17.7
COc1ccc(C(=O)OCc2c(F)cccc2Cl)cc1S(=O)(=O)N1CCOCC1	-20.7	4.0	9.0	29.0	.	-21.8
O=c1c(NCCc2ccc(Cl)cc2)c(-c2ccccc2)c1=O	-9.4	1.6	42.1*	-20.7	-3.2	-3.9
O=C(CNC(=O)c1ccccc1)N/N=C/C=C/c1ccccc1	-15.2	5.1	42.0*	20.8	-19.9	-0.5
COc1cccc(NC(=O)Cn2c3ccccc3c3nc4n(c(=O)c32)CCCS4)c1	0.0	36.8*	0.5	-7.8	-4.5	-31.2
O=C(Nc1cccc(O)c1)c1ccccc1[N+](=O)[O-]	-12.5	8.0	2.3	14.8	-7.5	-4.8
O=C(Nc1ccc(S(=O)(=O)Nc2ccccc2)cc1)c1ccc(CN2CCOCC2)cc1	20.2	22.4	15.2	42.8	50.5*	5.1
CCOc1ccc(NC(=O)CSCc2cnn(-c3ccccc3)c2-n2cccc2)cc1	-37.4	76.4*	0.3	7.7	0.5	-12.2
O=S(=O)(NC(CO)Cc1ccccc1)c1ccc(Br)cc1F (centres undefined)	.	.	2.2	-5.1	.	.
O=C(CCN1C(=O)C2CC=CCC2C1=O)Nc1nc(-c2ccc(F)c(F)c2)cs1 (centres undefined)	21.9	4.0	31.0	60.3*	.	6.1
COCCNC(=O)C(Cc1c[nH]c2ccccc12)NC(=O)OCc1ccccc1 (centres undefined)	-22.1	8.6	1.0	-8.2	-6.7	-12.9
O=C(Nc1ccc(OCC(F)(F)C(F)F)c(C(F)(F)F)c1)c1ccccc1O	66.4*	84.5*	9.3	13.7	17.8	72.0*
Cc1ccc(NC2=C(Cl)C(=O)OC2OC(=O)c2ccccc2)c(C)c1 (centres undefined)	-2.7	12.1	2.8	11.9	-1.6	-1.4
Cn1c2c(c(=O)n(C)c1=O)C(C(F)(F)F)(C(F)(F)F)N=C(c1ccc(Cl)cc1)N2	9.3	56.0*	.	.	4.7	16.6
O=C(c1ccc(Cl)c(NC2=NC3CS(=O)(=O)CC3S2)c1)N1CCN(c2ccccc2)CC1 (centres undefined)	-2.4	0.1	2.2	-4.5	-14.1	-12.9
Oc1ccc(Br)cc1CNc1cccc2cccnc12	-8.4	15.9	3.9	-1.6	2.6	-1.2
O=C(CCSc1nc2ccccc2s1)N/N=C/c1c(O)ccc2ccccc12	9.1	60.9*	3.2	28.3	-0.9	5.9
SMILES	OX1R antag-1	OX1R antag-2	TAAR1 ag	TAAR1 antagonist	GPR7 antag	CHO parental Ca
COc1cc(NS(=O)(=O)c2ccc(C)cc2C)cc(OC)c1OC	30.2	27.6	8.5	33.6	-2.3	50.6*
O=C(COc1ncnc2ccccc12)NC1CCCC1	-8.0	-0.5	-2.9	-8.6	.	-9.3
NC(=O)C1CN(S(=O)(=O)c2ccc(Cl)cc2F)c2ccccc2O1 (centres undefined)	-12.0	8.6	-2.8	-4.5	-6.0	-13.3
CCOC(=O)C1CCCN(c2nc3c(C)cccn3c(=O)c2/C=C(\C#N)C(=O)NCc2ccco2)C1 (centres undefined)	-51.0	27.1	52.5*	45.6	-2.2	-37.6
Cc1ccc(NC(=O)CN(C2=NC3CS(=O)(=O)CC3S2)c2ccccc2)cc1 (centres undefined)	.	.	1.1	-14.1	.	.
COc1ccc(/C=N/n2cnc3c([nH]c4ccc(F)cc43)c2=O)cc1CSc1ccccn1	-23.1	1.6	-0.1	-17.9	-7.4	6.0
COc1cc(C(C)=O)ccc1OCC(O)CN1CCN(S(=O)(=O)c2ccccc2)CC1 (centres undefined)	-16.8	35.4	14.5	3.4	12.8	-4.5
CCc1ccc(NC(=O)C2CCN(S(=O)(=O)c3ccc4c(c3)CC(C)N4C(C)=O)CC2)cc1 (centres undefined)	-15.4	18.8	11.1	50.2*	20.9*	35.9*
CCCCOC(=O)Cn1c(=O)n(CC(=O)OCCCC)c2ccccc21	-23.4	30.8	0.1	-5.0	-1.9	-8.4
O=C(NCc1ccccc1)C1CCN(S(=O)(=O)c2ccc(Cl)cc2)CC1	-7.6	3.5	9.7	-11.0	2.8	-6.5
CCOC(=O)c1ccc(NC(=O)CCNS(=O)(=O)c2cc(Br)cnc2N)cc1	2.5	29.4	5.5	-15.6	0.5	1.9
CCc1c(C#N)c(SCCC(=O)Nc2cccc(OC)c2)nc2c1C(=O)CC(C)(C)C2	16.9	21.6	17.3	58.3*	-7.8	15.9
Cc1ccc(N/C(N)=N/c2nc3c(c(=O)[nH]2)CCCC3)c(C)c1	-20.6	9.5	2.6	4.4	9.8	-13.3
O=C(N/C(=C\c1ccc2c(c1)OCO2)C(=O)N1CCOCC1)c1ccccc1Br	-17.2	11.9	-1.3	3.1	-11.9	-0.4
O=C(CNC(=O)c1ccccc1Br)N/N=C\c1cc([N+](=O)[O-])cc(Br)c1O	-0.2	52.7*	8.9	-22.6	-0.2	0.5
CCOC(=O)c1cnc(SCC(=O)Nc2nc(C)c(C)s2)nc1N	-31.7	16.8	6.9	1.5	-20.4	-21.6
CCNC(=O)NC(=O)C(C)N1C(=O)NC(c2ccccc2)(c2ccccc2)C1=O (centres undefined)	-20.8	2.6	3.0	4.2	-16.7	-25.8
O=S(=O)(Nc1ccccc1Cl)c1ccc(NS(=O)(=O)c2cccs2)cc1	-5.3	7.8	38.0*	7.8	5.1	1.0
c1ccc(-c2nc(NCc3cccnc3)c3oc4ccccc4c3n2)cc1	22.1	68.0*	9.0	12.3	-7.4	-23.8
